Here are results for three molecules from ChEMBL document CHEMBL1137404, “Enzyme specific activation of benzoquinone ansamycin prodrugs using HuCC49DeltaCH2-beta-galactosidase conjugates” (J Med Chem, 2006).

Assay [1] deals with LS174T. Kind of assay: Cytotoxicity against human LS174T cells by MTS assay. In kind it is functional, cell-based. An outline of the steps: (§1)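 LS174T cells (2,000−5,000/well) grown 24 h, then given 1 h with PBS, enzyme-only staining buffer or antibody-enzyme conjugate (2 units) and washed three to five times. Compound added at 0−25 μM for 72 h.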
Background: Tetrazolium dyes change colour on reduction, which living cells bring about.

For assay [2], the system named is LS174T. Kind of assay: Induction of Hsp90-mediated AKT degradation in human LS174T cells after 1 hr in presence of HuCC49deltaCH2-beta galactosidase conjugate by Western blotting. In kind it is functional. A digest of the protocol: (§2)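 LS174T cells at 50−70% confluence given 1 h with free β-galactosidase or antibody-enzyme conjugate in PBS with 2% FBS, washed, then exposed 24 h to 2 or 10 μM compound. Lysates (30 μg) run on 10% SDS-PAGE and blotted for AKT and β-actin by ECL. AKT expressed as Akt:β-actin ratio relative to control (100%).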
Background: A western blot detects proteins with antibodies after separation by electrophoresis.

The test system of assay [3] is LS174T. As to the kind of experiment: Cytotoxicity against human LS174T cells in presence of HuCC49deltaCH2-beta galactosidase conjugate by MTS assay. The format is functional, cell-based. A digest of the protocol:
as §1

The subject of assay [4] is LS174T. Kind of assay: Induction of Hsp90-mediated AKT degradation in human LS174T cells in absence of HuCC49deltaCH2-beta galactosidase by Western blotting at 2 uM. In kind it is functional. An outline of the steps:
as §2

Assay [5] relates to LS174T. Kind of assay: Induction of Hsp90-mediated AKT degradation in human LS174T cells in absence of HuCC49deltaCH2-beta galactosidase by Western blotting at 10 uM. In kind it is functional. A digest of the protocol:
as §2

Assay [6] relates to LS174T. As to the kind of experiment: Induction of Hsp90-mediated AKT degradation in human LS174T cells in presence of HuCC49deltaCH2-beta galactosidase conjugate by Western blotting at 2 uM. The format is functional. An outline of the steps:
as §2

Assay [7] relates to LS174T. As to the kind of experiment: Induction of Hsp90-mediated AKT degradation in human LS174T cells in presence of HuCC49deltaCH2-beta galactosidase conjugate by Western blotting at 10 uM. The format is functional. A digest of the protocol: as §2

Each structure is given as a SMILES string. The source made the active and inactive calls. The calls are words filed in the database; no cut-off is given here. A value given as a limit tells only on which side of the number the result lay.

By IC50 is commonly meant the midpoint of a concentration-inhibition curve. The molecule `COC1=C2C[C@@H](C)C[C@H](OC)[C@H](O)[C@@H](C)/C=C(\C)[C@H](OC(N)=O)[C@@H](OC)/C=C\C=C(/C)C(=O)NC(=CC1=O)C2=O` [GELDANAMYCIN] registered a half-inhibitory concentration (IC50) with LS174T [1] of 0.45 µM.

As to `CO[C@H]1/C=C\C=C(/C)C(=O)NC2=CC(=O)C(NCCO[C@@H]3O[C@H](CO)[C@H](O)[C@H](O)[C@H]3O)=C(C[C@@H](C)C[C@H](OC)[C@H](O)[C@@H](C)/C=C(\C)[C@@H]1OC(N)=O)C2=O`, the Activity with LS174T [2] is on record as 70%. In addition, the half-inhibitory concentration (IC50) in the assay on LS174T [1] was over 25 µM; with LS174T [3], 1.12 µM. Besides, the outcome in the assay on LS174T [4] was inactive.

On to `CO[C@H]1/C=C\C=C(/C)C(=O)NC2=CC(=O)C(N)=C(C[C@@H](C)C[C@H](OC)[C@H](O)[C@@H](C)/C=C(\C)[C@@H]1OC(N)=O)C2=O`, for which the Activity with LS174T [5], in the assay with LS174T [6], with LS174T [7] and in the assay on LS174T [4] was 70% throughout.
